# Screening results deposited in PubChem by several laboratories.
# Sampled rows, rich in hits. Any-hit rate of the full collection: about 2.9%.
# MEKK3 PB1 HTS = raises or lowers MEK5 binding to the human MEKK3 PB1 domain; AID 1529; Q99759; bead-based flow cytometry, Alexa488-MEK5 binding to MEKK3; actives lie on both sides; 0 = blocked by unlabeled MEK5, 100 = vehicle; binding response (% of control), % at 10 µM; 290,000 tested, 1.4% active;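 active means binding response more than 3 SD above or below the average of its plate-row segment, actives on both sides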;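 further: Alexa488 bead fluorescence after subtracting the streptavidin-only scavenger bead signal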
# Target sequence (Q99759 whole entry, looked up, the tested form may be a part): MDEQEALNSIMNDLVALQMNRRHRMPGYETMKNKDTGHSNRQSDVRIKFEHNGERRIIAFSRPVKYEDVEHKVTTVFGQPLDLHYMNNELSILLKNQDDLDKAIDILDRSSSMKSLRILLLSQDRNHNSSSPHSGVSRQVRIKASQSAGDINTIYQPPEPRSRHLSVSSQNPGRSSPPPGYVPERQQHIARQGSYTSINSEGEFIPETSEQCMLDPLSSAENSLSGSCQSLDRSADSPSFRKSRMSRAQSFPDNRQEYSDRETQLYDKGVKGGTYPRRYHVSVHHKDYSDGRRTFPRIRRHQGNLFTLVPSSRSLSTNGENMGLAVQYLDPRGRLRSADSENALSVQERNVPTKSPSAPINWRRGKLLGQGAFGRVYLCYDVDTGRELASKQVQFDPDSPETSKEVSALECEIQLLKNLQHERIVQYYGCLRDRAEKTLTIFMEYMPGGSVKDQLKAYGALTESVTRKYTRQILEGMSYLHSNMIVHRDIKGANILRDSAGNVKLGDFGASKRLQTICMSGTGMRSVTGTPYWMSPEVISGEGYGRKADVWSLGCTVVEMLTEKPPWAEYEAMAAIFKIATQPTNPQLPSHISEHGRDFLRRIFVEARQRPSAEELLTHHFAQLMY
# Apaf1 inhib = blocks human Apaf-1 apoptosome activity; reconstituted apoptosome caspase-3 activity, DEVD-Rh110 fluorescence; inhibition, % at 20 µM; O14727; 330,000 tested, 0.71% active; active means inhibition of at least 40% at 20 µM;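 further: plate controls were DMSO wells for no effect and DEVD-CHO caspase inhibitor wells for full effect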
#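 Material: cell-free apoptosome with Apaf-1, procaspase-3 and caspase-9; Buffer or medium: Hepes pH 7.5 with detergent and BSA; Reagent: cytochrome c trigger plus (Z-DEVD)2-Rh110 caspase-3 substrate; Times: compound with Apaf-1, dATP, procaspase-3 30 min, then 50 min reaction, room temperature; Technique: Rh110 fluorescence intensity.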
# MEKK2 mut-MEK5 = signal of MEK5 binding to mutant human MEKK2 PB1 domain; bead flow cytometry, Alexa488-MEK5 binding to MEKK2 mutant; percent response, % at 10 µM; 290,000 tested, 0.35% active; in the data active means percent response above about 24%, passing the limit was not always enough
# MEKK2wt PB1 HTS = raises or lowers MEK5 binding to wildtype human MEKK2 PB1 domain; Q9Y2U5; bead flow cytometry, Alexa488-MEK5 binding to MEKK2 WT; actives lie on both sides; binding response (% of control), % at 10 µM; 290,000 tested, 1.1% active; AID 1531; in the data active means binding response below about 67% or above about 130%
# UBC13 polyUb = blocks human UBC13 polyubiquitin chain formation; P61088; TR-FRET; inhibition, % at 20 µM; 330,000 tested, 0.47% active; AID 485273; in the data active means inhibition above about 45%, passing the limit was not always enough
# MEKK2wt confirm = raises or lowers MEK5 binding to wildtype human MEKK2, retest. binding response (% of control), % at 10 µM. shares compounds with MEKK3 PB1 HTS. 5,900 tested, 2.4% active. bead flow cytometry, Alexa488-MEK5 binding to MEKK2 WT; actives lie on both sides; in the data active means binding response below about 16% or above about 210%; inactive means in between
# MEKK2mut-MEK5 = signal of MEK5 binding to mutant human MEKK2, retest; shares compounds with MEKK3 PB1 HTS; bead flow cytometry, Alexa488-MEK5 binding to MEKK2 mutant; percent response, % at 10 µM; 5,900 tested, 2% active; in the data active means percent response mostly above about 71%, no sharp cut-off; inactive means mostly below about 38%;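 further: higher means compound restores mutant binding toward wildtype level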
# MEKK3-MEK5 inh = MEKK3-MEK5 PB1 inhibition, single concentration confirmation | binding response (% of control), % at 10 µM | shares compounds with MEKK3 PB1 HTS | bead flow cytometry, Alexa488-MEK5 binding to MEKK3; stronger effect = lower value | 5,900 tested, 1.8% active;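 active means binding response below 72% of control, or above a set upper limit, though filed actives all read lower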;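 further: 100% = DMSO only wells and 0% = binding blocked by excess unlabeled MEK5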
# Casp3 counter = caspase-3 inhibition (UBC13 counter-screen); shares compounds with UBC13 polyUb; Recombinant caspase-3, Caspase-Glo 3/7 luminescence, 60 min; inhibition, % at 20 µM; 1,400 tested, 4% active; AID 488856;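 active means mean inhibition across replicates above about 26%, limit read from the data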;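 further: plate controls were DMSO with caspase-3 for no effect and DMSO wells lacking enzyme for full effect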
# UBC13 conf = confirmation of human UBC13 polyubiquitin inhibitors; 1,400 tested, 68% active; inhibition, % at 10 µM; shares compounds with UBC13 polyUb; UBC13 polyubiquitination, TR-FRET, biochemical; in the data active means inhibition above about 45%
# Apaf-1 inh conf2 = confirmation of Apaf-1 inhibitors. shares compounds with Apaf1 inhib. reconstituted apoptosome, caspase-3 DEVD-Rh110 fluorescence. inhibition, % at 20 µM. 1,800 tested, 25% active;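 active means mean inhibition of at least 40% at 20 µM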;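 further: plate controls were DMSO wells for no effect and DEVD-CHO caspase inhibitor control wells for full effect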
# Rh110 interf inh = Rh110 signal interference in Apaf-1 inhibitor counter-screen. activation (fluorescence interference), % at 20 µM. AID 504615. 1,800 tested, under 10 active. Rh110 fluorescence interference, quenched caspase reaction. shares compounds with Apaf1 inhib;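 active means signal rise of 40% or more at 20 µM, treated as a fluorescence artifact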
# Apaf1 inh interf = shows fluorescence interference in the Apaf-1 inhibitor assay format. shares compounds with Apaf1 inhib. fluorescence interference counterscreen, Apaf-1 assay format. IC50, µM. 460 tested, under 10 active. AID 588538; call rule not given here
# An asterisk follows results filed as active; / = no result given; [ ] = remark or other dose.
SMILES,MEKK3 PB1 HTS,Apaf1 inhib,MEKK2 mut-MEK5,MEKK2wt PB1 HTS,UBC13 polyUb,MEKK2wt confirm,MEKK2mut-MEK5,MEKK3-MEK5 inh,Casp3 counter,UBC13 conf,Apaf-1 inh conf2,Rh110 interf inh,others
COc1ccc(C[C@H]2CN3C(=NC[C@H]3Cc3ccccc3)N2CCNC(=O)c2ccc(C)c(Br)c2)cc1,105,43*,27*,154*,72*,176,26,105,-2,61*,41*,11,Apaf1 inh interf=>100
Oc1ccccc1/C=N/Nc1cc(N2CCCC2)nc(N2CCCC2)n1,102,98*,40,181*,-12,152,22,107,/,/,100*,4,Apaf1 inh interf=>100
CCC(C)(C)c1ccc(OCCCC[n+]2ccccc2)c(C(C)(C)CC)c1,109,51*,41,185*,66*,199,65,110,-3,98*,31,17,
CCOC(=O)Cn1nc(C)c(NC(=O)c2ccc(Cl)c([N+](=O)[O-])c2)c1C,89,-3,-12,86,-12,/,/,/,/,/,/,/,
CCCCCCCCCC[N+](C)(C)CC/C=C1/c2ccccc2Sc2ccc(Cl)cc21,108,81*,147*,291*,107*,321*,172*,115,-2,119*,88*,36,Apaf1 inh interf=>100
Cc1ccccc1OCCNc1cc(N2CC(C)NC(C)C2)ccc1[N+](=O)[O-] (centres undefined),120,56*,47,198*,22,137,31,100,/,/,24,9,
C[C@@H](CN1C2=NC[C@H](Cc3ccccc3)N2C[C@H]1Cc1ccc(O)cc1)NC(=O)CCC1CCCCC1,109,41*,25,146*,66*,139,33,110,0,41,12,9,
OCCN1CCN(CCCN2c3ccccc3Sc3ccc(Cl)cc32)CC1,79,46*,10,160*,90*,141,27,105,-4,99*,5,8,
CCOc1ccc(C(=O)Nc2sc3c(c2C(=O)OC)CC(C)(C)NC3(C)C)cc1,105,41*,34,152*,52*,137,13,100,-1,24,9,12,
O=C(c1ccccn1)N1CCCC(N2CCN(c3cccc(C(F)(F)F)c3)CC2)C1 (centres undefined),103,17,5,111,-12,/,/,/,/,/,/,/,
CCc1ccc(NC(=O)CSc2ccc(-c3ccco3)nn2)cc1,102,-3,-2,99,-4,/,/,/,/,/,/,/,
COc1ccc(-c2cc(-c3ccc(F)cc3)nc(N3CCN(C)CC3)n2)cc1,122,65*,39,201*,22,205,78*,117,/,/,6,9,
COc1cccc(NC(=S)N/N=C2/CCCCc3ccccc32)c1,105,/,20,109,/,/,/,/,/,/,/,/,
COc1ccc(C[C@H]2CN3C(=NC[C@H]3Cc3ccccc3)N2CCNC(=O)CCC2CCCCC2)cc1,104,31,36,164*,66*,160,33,108,0,62*,/,/,
CCCn1nnnc1NC(=O)COc1ccc(CC)cc1,100,-3,-2,103,-5,/,/,/,/,/,/,/,
Cc1ccc(C23CC4CC(CC(C(=O)NC(C)C(N)=O)(C4)C2)C3)cc1 (centres undefined),95,4,-1,95,-4,/,/,/,/,/,/,/,
COC(=O)CCC(=O)OC1(C)C(=O)C2=CN(C3CCCC3)C(c3ccc(OC)cc3)=CC2=C(Br)C1=O (centres undefined),47*[inhibitor],64*,-23,-8.0*[inhibitor],-92,88,0,88,/,/,77*,5,Apaf1 inh interf=>100
Cc1ccc(C2(C)NC(=O)N(CC(=O)Nc3c(C)n(C)n(-c4ccccc4)c3=O)C2=O)cc1 (centres undefined),106,0,20,131,3,/,/,/,/,/,/,/,
O=c1nccc(N/N=C/c2ccccc2)[nH]1,106,3,4,108,-5,/,/,/,/,/,/,/,
COc1ccc(-c2sc3ccccc3c2-c2ccc(O)cc2)cc1,/,26,/,/,28,/,/,/,/,/,/,/,
COCCN1C(=O)Cc2c1nc(N)c1c(N)nc(N3CCN(c4ccc(F)cc4)CC3)c(C#N)c21,92,10,-44,96,0,/,/,/,/,/,/,/,
CCC(=O)N(C)CCc1cc2c(c(OC)c1/C=N/NC(=O)c1ccccc1O)OCO2,119,-4,1,108,-2,/,/,/,/,/,/,/,
OC1CCN(c2cc(-c3ccccc3)nc3cc(-c4ccc(F)cc4)nn23)CC1,102,-1,-4,95,26,/,/,/,/,/,/,/,
O=c1c2cc(NC(=S)NCCCN3CCC(Cc4ccccc4)CC3)ccc2nc2n1CCCCC2,107,-1,14,149*,51*,154,28,111,4,85*,/,/,
CC(Oc1ccc(C(=O)NCCc2ccccc2)cc1)C(=O)O (centres undefined),106,-7,-1,99,7,/,/,/,/,/,/,/,
CC(=O)c1ccc(N=Cc2c(O)n(-c3cc(Cl)ccc3N3CCOCC3)c(=O)c3ccccc23)cc1,103,16,-1,96,-19,/,/,/,/,/,/,/,
CCN1CCN(Cc2ccc(NC(=O)c3cc(NC(=O)c4cnn(-c5ccccc5)c4N)cc(OC)c3)cc2C(F)(F)F)CC1,107,19,53*,151*,79*,214*,48,100,-4,50*,/,/,
COC(=O)C1=C(C)N(Cc2ccccc2)C(=NCCc2c[nH]c3ccccc23)N[C@H]1c1cccc(C(F)(F)F)c1,/,78*,/,/,74*,/,/,/,1,86*,43*,0,Apaf1 inh interf=>100
C=CCNC(=S)N/N=C(\C)c1cccc(NC(C)=O)c1,99,4,-2,99,-4,/,/,/,/,/,/,/,
